Legend:
[1] = target: T1, Glutamate NMDA receptor; GRIN1/GRIN2A (Homo sapiens, UniProt Q05586+Q12879); experiment: Positive allosteric modulation of GluN1/GluN2A NMDAR (unknown origin) expressed in Dox-inducible cells measured every 5 mins by BD calcium indicator dye based-fluorescence analysis in presence of glutamate/glycine; assay type: cell-based
Summary of the method: (§1)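 GluN2A-containing NMDAR cell line, harvested, seeded, doxycycline 2 µg/mL overnight with 500 µM ketamine for protection, then washed and loaded with calcium dye for 50 min. Compound added at 2x concentration in 2x EC30 Glu (EC30 set daily from Glu dose-response); saturating Gly throughout; fluorescence recorded over 5 min.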

[2] = target: T2, Glutamate receptor 2 (Homo sapiens, UniProt P42262); experiment: Positive allosteric modulation of human GluA2 AMPAR flip isomer expressed in Dox-inducible cells measured every 5 mins by BD calcium indicator dye based-fluorescence analysis in presence of glutamate; assay type: cell-based
T2 sequence (P42262 whole entry): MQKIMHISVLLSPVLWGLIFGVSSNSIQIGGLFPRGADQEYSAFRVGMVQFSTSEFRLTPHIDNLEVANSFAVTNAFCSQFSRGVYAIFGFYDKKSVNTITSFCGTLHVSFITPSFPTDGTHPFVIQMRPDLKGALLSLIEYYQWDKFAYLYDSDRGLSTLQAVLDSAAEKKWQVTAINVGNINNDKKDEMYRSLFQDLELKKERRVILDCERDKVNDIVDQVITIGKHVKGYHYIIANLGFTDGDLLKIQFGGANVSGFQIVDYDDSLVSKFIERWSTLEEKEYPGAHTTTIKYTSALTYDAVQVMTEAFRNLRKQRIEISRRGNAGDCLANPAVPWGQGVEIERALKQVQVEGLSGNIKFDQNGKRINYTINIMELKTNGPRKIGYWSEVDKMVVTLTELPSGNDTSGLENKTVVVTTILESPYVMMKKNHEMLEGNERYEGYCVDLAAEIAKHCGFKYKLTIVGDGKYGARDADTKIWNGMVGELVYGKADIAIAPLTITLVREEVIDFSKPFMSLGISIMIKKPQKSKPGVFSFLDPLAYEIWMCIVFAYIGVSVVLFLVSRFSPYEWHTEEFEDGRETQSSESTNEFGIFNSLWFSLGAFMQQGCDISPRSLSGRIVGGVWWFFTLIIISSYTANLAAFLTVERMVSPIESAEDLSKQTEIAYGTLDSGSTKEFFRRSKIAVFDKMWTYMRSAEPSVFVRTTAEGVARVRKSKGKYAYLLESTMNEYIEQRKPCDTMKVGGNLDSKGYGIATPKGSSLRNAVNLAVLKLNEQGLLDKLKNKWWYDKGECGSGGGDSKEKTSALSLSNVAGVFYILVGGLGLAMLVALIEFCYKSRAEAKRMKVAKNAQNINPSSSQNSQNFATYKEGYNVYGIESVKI

[3] = target: T1, Glutamate NMDA receptor; GRIN1/GRIN2A; experiment: Positive allosteric modulation of GluN1/GluN2A NMDAR (unknown origin) expressed in Dox-inducible cells at 125 uM measured every 5 mins by BD calcium indicator dye based-fluorescence analysis in presence of glutamate/glycine; assay type: cell-based; summary of the method: as §1
[4] = target: T2, Glutamate receptor 2; experiment: Positive allosteric modulation of human GluA2 AMPAR flip isomer expressed in Dox-inducible cells at 125 uM measured every 5 mins by BD calcium indicator dye based-fluorescence analysis in presence of glutamate; assay type: cell-based
[5] = target: T2, Glutamate receptor 2; experiment: Positive allosteric modulation of human GluA2 AMPAR flop isomer expressed in Dox-inducible cells measured every 5 mins by BD calcium indicator dye based-fluorescence analysis in presence of glutamate; assay type: cell-based
[6] = target: T2, Glutamate receptor 2; experiment: Positive allosteric modulation of human GluA2 AMPAR flop isomer expressed in Dox-inducible cells at 125 uM measured every 5 mins by BD calcium indicator dye based-fluorescence analysis in presence of glutamate; assay type: cell-based
[7] = tested on: human MDR1 (P-gp); experiment: Efflux ratio of permeability from basolateral to apical over apical to basolateral side in MDCK cells expressing human MDR1; assay type: ADME, cell-based, Canis lupus familiaris; conditions: dog

## Cc1sc2nc(Cn3nc(C(F)(F)F)cc3Cl)cc(=O)n2c1[C@@H]1C[C@H]1C#N
[1]
  EC50: 29.5 nM
[2]
  EC50: 702 nM
[3]
  %max: 151%
[4]
  %max: 91%
[5]
  EC50: 73 nM
[6]
  %max: 93%
[7]
  efflux ratio: 5.3

## CCN(Cc1cc(=O)n2c(-c3cncnc3)c(C)sc2n1)c1ccc(F)cc1
[1]
  EC50: 137 nM
[3]
  %max: 148%
[4]
  %max: 56%
[5]
  EC50: 972 nM
[6]
  %max: 16%
[7]
  efflux ratio: 1.2

## CCN(Cc1cc(=O)n2c(CCO)c(C)sc2n1)c1ccc(F)cc1
[1]
  EC50: 159 nM
[2]
  EC50: 10500 nM
[3]
  %max: 168%
[4]
  %max: 72%
[5]
  EC50: 572 nM
[6]
  %max: 75%
[7]
  efflux ratio: 0.9

## CCN(Cc1cc(=O)n2c(N3CCOCC3)c(C)sc2n1)c1ccc(F)cc1
[1]
  EC50: 2200 nM
[2]
  EC50: 75800 nM
[3]
  %max: 69%
[4]
  %max: 11%
[5]
  EC50: 60200 nM
[6]
  %max: 8%
[7]
  efflux ratio: 0.9

## CCNC(=O)c1c(C)sc2nc(CN(C)c3ccc(F)cc3)cc(=O)n12
[1]
  EC50: 434 nM
[3]
  %max: 159%
[4]
  %max: 2%
[6]
  %max: 2%
[7]
  efflux ratio: 8.6

## Cc1sc2nc(Cn3nc(C(F)(F)F)cc3Cl)cc(=O)n2c1[C@@H]1C[C@H]1CO
[1]
  EC50: 17.7 nM
[2]
  EC50: 150 nM
[3]
  %max: 147%
[4]
  %max: 85%
[5]
  EC50: 48 nM
[6]
  %max: 52%
[7]
  efflux ratio: 1.3

## CCN(Cc1cc(=O)n2c(C(C)C)c(C)sc2n1)c1ccc(F)cc1
[1]
  EC50: 685 nM
[2]
  EC50: 34400 nM
[3]
  %max: 129%
[4]
  %max: 15%
[6]
  %max: 1%
[7]
  efflux ratio: 1.3

## CCN(Cc1cc(=O)n2c(C(C)(C)O)c(C)sc2n1)c1ccc(F)cc1
[1]
  EC50: 63 nM
[2]
  EC50: 12400 nM
[3]
  %max: 157%
[4]
  %max: 65%
[5]
  EC50: 2400 nM
[6]
  %max: 5%
[7]
  efflux ratio: 1

## CCNC(=O)c1c(C)sc2nc(Cc3cccc(C#N)c3F)cc(=O)n12
[1]
  EC50: 9100 nM
[3]
  %max: 102%
[4]
  %max: 3%
[6]
  %max: 3%
[7]
  efflux ratio: 3.1

## CCNC(=O)c1c(C)sc2nc(Cc3cc(C#N)ccc3C3CC3)cc(=O)n12
[1]
  EC50: 17500 nM
[3]
  %max: 102%
[4]
  %max: 2%
[6]
  %max: 2%
[7]
  efflux ratio: 44

## CCNC(=O)c1c(C)sc2nc(C(C)c3cccc(C(F)(F)F)c3F)cc(=O)n12 (racemic)
[1]
  EC50: 3100 nM
[3]
  %max: 75%
[4]
  %max: 4%
[6]
  %max: 8%
[7]
  efflux ratio: 2.2

## CCN(Cc1cc(=O)n2c([C@@H]3C[C@H]3CO)c(C)sc2n1)c1ccc(F)cc1
[1]
  EC50: 24.4 nM
[2]
  EC50: 870 nM
[3]
  %max: 184%
[4]
  %max: 84%
[5]
  EC50: 204 nM
[6]
  %max: 64%
[7]
  efflux ratio: 1.2

## CCNC(=O)c1c(C)sc2nc(Cc3cccc(C(F)(F)F)c3)cc(=O)n12
[1]
  EC50: 1900 nM
[3]
  %max: 113%
[4]
  %max: 18%
[5]
  EC50: 66200 nM
[6]
  %max: 21%
[7]
  efflux ratio: 20

## Cc1sc2nc(Cc3cccc(C#N)c3F)cc(=O)n2c1C1CC1CO (racemic)
[1]
  EC50: 900 nM
[2]
  EC50: 32600 nM
[3]
  %max: 160%
[4]
  %max: 38%
[5]
  EC50: 1100 nM
[6]
  %max: 23%
[7]
  efflux ratio: 3.6

## CCNC(=O)c1c(C)sc2nc(Cn3nc(C(F)(F)F)cc3OCC)cc(=O)n12
[1]
  EC50: 414 nM
[3]
  %max: 144%
[4]
  %max: 32%
[5]
  EC50: 9100 nM
[6]
  %max: 43%
[7]
  efflux ratio: 57

## CCNC(=O)c1c(C)sc2nc(Cn3nc(C(F)(F)F)cc3OCC(C)C)cc(=O)n12
[1]
  EC50: 57100 nM
[3]
  %max: 60%
[4]
  %max: 3%
[6]
  %max: 10%
[7]
  efflux ratio: 3.7

## CCN(Cc1cc(=O)n2c(C(=O)NC)c(C)sc2n1)c1ccc(F)cc1
[1]
  EC50: 131 nM
[3]
  %max: 185%
[4]
  %max: 18%
[6]
  %max: 38%
[7]
  efflux ratio: 9.8

## CCN(Cc1cc(=O)n2c(C3CC3)c(C)sc2n1)c1ccc(F)cc1
[1]
  EC50: 394 nM
[2]
  EC50: 34000 nM
[3]
  %max: 168%
[4]
  %max: 35%
[5]
  EC50: 9800 nM
[6]
  %max: 31%
[7]
  efflux ratio: 0.8

## CCNC(=O)c1c(C)sc2nc(Cn3ccc(C(F)(F)F)n3)cc(=O)n12
[1]
  EC50: 17000 nM
[3]
  %max: 99%
[4]
  %max: 2%
[6]
  %max: 1%
[7]
  efflux ratio: 21.5

## CCNC(=O)c1c(C)sc2nc(CNc3ccc(F)cc3)cc(=O)n12
[1]
  EC50: 7000 nM
[3]
  %max: 123%
[4]
  %max: 8%
[6]
  %max: 19%
[7]
  efflux ratio: 5.8

## CCNC(=O)c1c(C)sc2nc(Cn3nc(C(F)(F)F)cc3C)cc(=O)n12
[1]
  EC50: 4900 nM
[3]
  %max: 128%
[4]
  %max: 8%
[6]
  %max: 19%
[7]
  efflux ratio: 33

## CCNC(=O)c1c(C)sc2nc(Cc3cccc(C#N)c3)cc(=O)n12
[1]
  EC50: 62200 nM
[2]
  EC50: 32900 nM
[3]
  %max: 71%
[4]
  %max: 10%
[5]
  EC50: 53700 nM
[6]
  %max: 8%
[7]
  efflux ratio: 25

## Cc1sc2nc(COc3ccc(F)cc3)cc(=O)n2c1[C@@H]1C[C@H]1CO
[1]
  EC50: 382 nM
[2]
  EC50: 5400 nM
[3]
  %max: 122%
[4]
  %max: 7%
[5]
  EC50: 2300 nM
[6]
  %max: 6%
[7]
  efflux ratio: 0.8

## CCN(Cc1cc(=O)n2c(CCCO)c(C)sc2n1)c1ccc(F)cc1
[1]
  EC50: 183 nM
[2]
  EC50: 33200 nM
[3]
  %max: 169%
[4]
  %max: 37%
[5]
  EC50: 1500 nM
[6]
  %max: 45%
[7]
  efflux ratio: 1

## CCNC(=O)c1c(C)sc2nc(Cc3cc(C#N)ccc3Cl)cc(=O)n12
[1]
  EC50: 12900 nM
[3]
  %max: 94%
[4]
  %max: 1%
[6]
  %max: 0%
[7]
  efflux ratio: 22

## Cc1sc2nc(Cc3cccc(C(F)(F)F)c3F)cc(=O)n2c1C1CC1CO (racemic)
[1]
  EC50: 454 nM
[2]
  EC50: 1700 nM
[3]
  %max: 117%
[4]
  %max: 57%
[5]
  EC50: 359 nM
[6]
  %max: 27%
[7]
  efflux ratio: 0.51

## CCNC(=O)c1c(C)sc2nc(CN(CC)c3ccc(F)cn3)cc(=O)n12
[1]
  EC50: 1700 nM
[3]
  %max: 170%
[4]
  %max: 6%
[6]
  %max: 13%
[7]
  efflux ratio: 22

## CCN(Cc1cc(=O)n2c(CO)c(C)sc2n1)c1ccc(F)cc1
[1]
  EC50: 649 nM
[2]
  EC50: 66300 nM
[3]
  %max: 153%
[4]
  %max: 39%
[5]
  EC50: 1900 nM
[6]
  %max: 83%
[7]
  efflux ratio: 1.1

## CCN(Cc1cc(=O)n2cc(C)sc2n1)c1ccc(F)cc1
[1]
  EC50: 312 nM
[2]
  EC50: 252 nM
[3]
  %max: 150%
[4]
  %max: 95%
[5]
  EC50: 245 nM
[6]
  %max: 93%
[7]
  efflux ratio: 1

## CCCN(Cc1cc(=O)n2c(C(=O)NCC)c(C)sc2n1)c1ccc(F)cc1
[1]
  EC50: 132 nM
[3]
  %max: 171%
[4]
  %max: 5%
[5]
  EC50: 48700 nM
[6]
  %max: 32%
[7]
  efflux ratio: 12.6

## CCNC(=O)c1c(C)sc2nc(Cn3nc(C(F)(F)F)cc3C3CC3)cc(=O)n12
[1]
  EC50: 536 nM
[3]
  %max: 147%
[4]
  %max: 54%
[5]
  EC50: 6400 nM
[6]
  %max: 60%
[7]
  efflux ratio: 2.2

## CCN(Cc1cc(=O)n2c(C3CCC3)c(C)sc2n1)c1ccc(F)cc1
[1]
  EC50: 2600 nM
[2]
  EC50: 35900 nM
[3]
  %max: 122%
[4]
  %max: 38%
[5]
  EC50: 8600 nM
[6]
  %max: 20%

— ChEMBL document CHEMBL3797125, “Discovery of GluN2A-Selective NMDA Receptor Positive Allosteric Modulators (PAMs): Tuning Deactivation Kinetics via Structure-Based Design” (J Med Chem, 2016)
